Fewer inactive variants are shown than the library holds. Where only a bound is given, the exact number is not on record here.

B1: tRNA (parent)
chain: GUUCCGUUGGCGUAAUGGUAACGCGUCUCCCUCCUAAGGAGAAGACUGCGGGUUCGAGUCCCGUACGGAACG

Variants of B1 are the subject of this series. The series is described as follows: yeast fitness relative to wild type (ratio to wild type); higher = fitter; tRNA-Arg(CCU), competitive growth, 37 C, YPD. The method in brief: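 Amplicons of the tRNA-Arg(CCU) gene were sequenced, 100-nucleotide paired-end, from the start population and from each end population of a pooled yeast competition. The competition, in six parallel replicates, lasted 24 hours in YPD at 37°C. Fitness relative to wild type was calculated from changes in genotype frequencies. Genotypes had to have ≥ 100 starting reads, and estimates < 0.5 were set to 0.5.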
Take GUUCCGUUGGCGUAAUGGUAACGCGUUUCCCUCCUAAGGAGAAGACUGCGGGUUCGAGUCACGUACGGUACG [C27U C61A A69U]: the yeast fitness came out at 0.551. The figure for GUUCCGUUGGCGUAAUGGUAACGCGUUUCCCUCCUAACGAGAAGACUGCGGGUUCGAGUCCCGUACGGUACG [C27U G38C A69U] is no more than 0.5; for GUUCCGUUGGCGUAAUGGUAACGCGUUUCCCUCCUAAGGAGAAAACUGCGGAUUCGCGUCCCGUACGGAACG [C27U G44A G52A A57C] it is 0.538.

With GUUCCGUUGGCGUAAUGGUAACGCGUUUCCCUCCUAAGGAGAAGACUGCGAGUUCGAGUCCCGAACGGGACG [C27U G51A U64A A69G], the yeast fitness was no more than 0.5. Then GUUCCGUUGGCGUAAUGGUAACGCGUUUCCCUCCUAAGGAAAAGACCGCGGGUUCGAGUCCCGUACGGAACG [C27U G41A U47C], with 1.08; and GUUCCGUUGGCGUAAUGGUAACGCGUUUCCCUCGUAAGGAGAAGACUGCGGGUUCGAGUACCGUACGGAACG [C27U C34G C60A], with no more than 0.5; and GUUCCGUUGGCGUAAUGGUAACGCGUUUCCCUCCUAAGGAAAAGACUGCGGGUUCGACUCCCGUACGGCACG [C27U G41A G58C A69C], with 0.645.

On to GUUCCGUUGGCGUAAUGGUAACGCGUUUCCCUUCUAACGAGAAGACUGCGGGUUCGAGUCCUGUACGGAACG [C27U C33U G38C C62U], for which the yeast fitness is no more than 0.5. Then GUUCCGUUGGCGUAAUGGUAACGCGUUUCCCUUCUAAGGAGAAGACAGCGGGUUCGAGUCCCGUACGGACCG [C27U C33U U47A A70C], with no more than 0.5; and GUUCCGUUGGCGUAAUGGUAACGCGUUUCCCUCCUAAGGAGAAGACUGCGCGUUAGAGUCCCGUACGGAACG [C27U G51C C55A], with no more than 0.5; and GUUCCGUUGGCGUAAUGGUAACGCGUUUCCCUUCUAAGGAGAAGACUGCGGGUUCGAGUCCCGUACGGAACG [C27U C33U], with 0.664. Then GUUCCGUUGGCGUAAUGGUAACGCGUUUCCCUCCUAAGGAGAAGACUGCGGGUUUGAGUCCCGUACGGAACG [C27U C55U], with 0.773. For GUUCCGUUGGCGUAAUGGUAACGCGUUUCCCUGCUAAGGAGAUGACUGCGGGUUCGAGUGCCGUACGGAACG [C27U C33G A43U C60G], the yeast fitness is no more than 0.5. Then GUUCCGUUGGCGUAAUGGUAACGCGUUUCCCUGCUAAGGAGAAGACUGCGGGUUCGGGUCCCGUACGGAACG [C27U C33G A57G], with no more than 0.5; and GUUCCGUUGGCGUAAUGGUAACGCGUUUCCCUCCUAAAGAGAAGACUGCGGGUUCGAGUCCCGUACGCAACG [C27U G38A G68C], with no more than 0.5. Then GUUCCGUUGGCGUAAUGGUAACGCGUUUCCCUUCUAAGGCGAAGACUGCGGGUUAGAGUCCCGUGCGGAACG [C27U C33U A40C C55A A65G], with 0.503; and GUUCCGUUGGCGUAAUGGUAACGCGUUUCCCUCCUAAGGAGAAGACUGCGGGUUCGAGUCCCGUAUGGUACG [C27U C66U A69U], with 0.779; and GUUCCGUUGGCGUAAUGGUAACGCGUUUCCCUCCUAAGGAGAAGACUGAGGGUUCGAGUCCCGUACGGAACG [C27U C49A], with 0.785. Consider GUUCCGUUGGCGUAAUGGUAACGCGUUUCCCUCCUAAGGAGAAGACUGCGGGUUCGAGUCCCGUACUGAACG [C27U G67U], for which the yeast fitness amounted to 0.854.

On to GUUCCGUUGGCGUAAUGGUAACGCGUUUCCCUCCUAAGGAGAAGACUGCGGGUUCGAGUCCCGUACCGAACG [C27U G67C], for which the yeast fitness was determined as 0.771. For the variant GUUCCGUUGGCGUAAUGGUAACGCGUUUCCCUCUUAAGGAGAAGACUGGGGGUUCCAGUCCCGUACGGAACG [C27U C34U C49G G56C], the yeast fitness was no more than 0.5. The figure for GUUCCGUUGGCGUAAUGGUAACGCGUUUCCCUCCUAAGGAGAAGACUGCGGGUUCGAGUCCCGUAAGCAACG [C27U C66A G68C] is 0.543; for GUUCCGUUGGCGUAAUGGUAACGCGUUUCCCUCGUAAGGAGAAGACUGCAGGUUCGAGUCCCGUACGCAACG [C27U C34G G50A G68C] it is no more than 0.5.

GUUCCGUUGGCGUAAUGGUAACGCGUUUCCCUCCUAAGGAGAAGACUGCGGGUUCGAGUCCCGUAGGGAACG [C27U C66G]: the yeast fitness was 0.744. In the case of GUUCCGUUGGCGUAAUGGUAACGCGUUUCCCUCCUAAGGAGAAGACUGCGGGUUCGAGUCCCGUAUGGAACG [C27U C66U], the yeast fitness was determined as 0.955. The figure for GUUCCGUUGGCGUAAUGGUAACGCGUUUCCCUCCUAAGGAGAAGACUGCAGGUUCGAGUCCCGUACGGAACG [C27U G50A] is 0.991.

Turning to GUUCCGUUGGCGUAAUGGUAACGCGUUUCCUUCCCUAGGAGAAGACUGCGGGUUAGAGUCCCGUAGGGAACG [C27U C31U U35C A36U C55A C66G], the yeast fitness was 0.777. Then GUUCCGUUGGCGUAAUGGUAACGCGUUUCCCUUCUUAGGAGAGGACUGCGGGUUCGAGUCCCGUACGGAACG [C27U C33U A36U A43G], with no more than 0.5. Then GUUCCGUUGGCGUAAUGGUAACGCGUUUCCCUCCUAAGGAGAAGACUAUGGGUUCGAGUCCCGUACAGAACG [C27U G48A C49U G67A], with 0.674; and GUUCCGUUGGCGUAAUGGUAACGCGUUUCCCUACUAAGGAGAAGACUGGGGGUUCGAGUCCCGUACGGAACG [C27U C33A C49G], with no more than 0.5; and GUUCCGUUGGCGUAAUGGUAACGCGUUUCCCUCCUAAGGAGAAGAUUGCGGGUUCGAGUCCCGUACGGCACG [C27U C46U A69C], with 0.776. The figure for GUUCCGUUGGCGUAAUGGUAACGCGUUUCCCUCAUAAGGAGAAGACUGCGGGUCCGAGUCCCGUACGGAACG [C27U C34A U54C] is no more than 0.5. Take GUUCCGUUGGCGUAAUGGUAACGCGUUUCCCUCCUAAGGAGAAGACUGCGGGUUAGAGUCCCGUACGGUACG [C27U C55A A69U]: the yeast fitness amounted to 0.549.

On to GUUCCGUUGGCGUAAUGGUAACGCGUUUCCCUCCUAAAGAGAAGACUGCGGGUUCGAGUCCCGUAUGGAACG [C27U G38A C66U], for which the yeast fitness came out at 0.623.

Take GUUCCGUUGGCGUAAUGGUAACGCGUUUCCCUCCUAAGGAGAAGAAUGCAGGUUCGAGUCCCGUACGGAACG [C27U C46A G50A]: the yeast fitness came to 0.73. Turning to GUUCCGUUGGCGUAAUGGUAACGCGUUUCCCUCCUAACGAGAAGACUGCGGGUUCGAGUCCCGUACGGAACG [C27U G38C], the yeast fitness stood at 0.626. Take GUUCCGUUGGCGUAAUGGUAACGCGUUUCCCUCCUAAAGAGAAGACUGCGGGUUCGAGUCCCGUACGGAACG [C27U G38A]: the yeast fitness was 0.773. Consider GUUCCGUUGGCGUAAUGGUAACGCGUUUCCCUUCUAAGGAGAAGACUGCGAGUUCGAGUCCCGUACGGAGCG [C27U C33U G51A A70G], for which the yeast fitness came to 0.555.

(Values after the RNAGym collection of RNA variant scans (doi:10.1126/science.aae0568).)
